Scp1 inh = Scp-1 (human) phosphatase inhibition | Recombinant Scp1, phosphopeptide, malachite green phosphate absorbance | inhibition, % at 20 µM | hit rate 0.88% among 340,000 | AID 493091;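 active = inhibition above about 50% at 20 µM, limit read from the data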
Target sequence (Q9GZU7 76-261 limits assumed): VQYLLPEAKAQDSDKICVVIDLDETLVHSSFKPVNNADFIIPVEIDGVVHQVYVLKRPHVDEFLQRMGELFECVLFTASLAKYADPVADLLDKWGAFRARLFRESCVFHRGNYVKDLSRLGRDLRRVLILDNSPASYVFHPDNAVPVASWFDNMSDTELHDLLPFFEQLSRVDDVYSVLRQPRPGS
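Test system: SCP-1 catalytic domain; Buffer or medium: Acidic Tris acetate buffer with magnesium and detergent; Also added: Phosphorylated 17-residue peptide substrate; Compound: single 20 µM dose, 1% DMSO; Schedule: enzyme reaction 45 min at room temperature, colour 5 min, stabilisation 30 min; Signal: Phosphate-binding colour reagent, absorbance read at 630 nm.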
LMPTP block = LMPTP (human) inhibition; inhibition, % at 20 µM; recombinant LMPTP-A, OMFP fluorogenic substrate, fluorescence intensity; hit rate 0.22% among 360,000; AID 651560;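 active = compounds that cut the enzyme signal by at least half of the control window in the single-dose screen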
Target sequence (P24666 whole entry, looked up): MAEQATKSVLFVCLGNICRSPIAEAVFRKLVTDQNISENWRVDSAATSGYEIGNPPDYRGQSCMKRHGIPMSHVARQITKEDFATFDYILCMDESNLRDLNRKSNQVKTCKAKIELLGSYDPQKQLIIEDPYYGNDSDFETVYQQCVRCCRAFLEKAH
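Assay system: LMPTP-A phosphatase enzyme | Input: 0.625 nM enzyme | Also added: Fluorogenic phosphatase substrate OMFP at 400 µM final | Compound dosing: One test concentration per compound, 20 µM, with 3% DMSO overall | Schedule: 50 min enzyme reaction at room temperature, protected from light | Signal: Fluorescence intensity | Benchmarks: no-enzyme and uninhibited controls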
STEP block = inhibitors of human striatal-enriched phosphatase STEP. P54829. recombinant STEP, OMFP fluorogenic substrate, fluorescence. inhibition, % at 20 µM. hit rate 0.25% among 360,000. AID 588621;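 active = inhibition at 20 µM, scaled per plate between control wells, above about 37%, limit read from the data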
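Assay system: isolated STEP enzyme / Timing: 20 min at room temperature, dark / Doses: 20 µM, 1% DMSO / Technique: fluorescence intensity, excitation 480 nm, emission 540 nm / Reagent: fluorogenic phosphatase substrate OMFP at 25 µM final / Measure: percent inhibition scaled to no-enzyme and uninhibited-enzyme controls, plate-pattern corrected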
CSN inh = inhibitors of human CSN-mediated cullin deneddylation. Q92905. Purified CSN, SCF-Nedd8-OG deneddylation, fluorescence polarization. inhibition, % at 12.5 µM. hit rate 0.38% among 360,000. AID 651999;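 active = pattern-corrected inhibition above about 35%, with an unprinted fluorescence ratio check between 0.5 and 1.5, limit read from the data, passing the limit was not always enough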
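Assay system: HEK293T-derived human Csn5 enzyme; quantity: 0.24 nM enzyme; medium: Tris/NaCl/DTT buffer, pH 7.5; also added: substrate SCFSkp2-Nedd8OG, 10 nM; doses: 12.5 µM compound; schedule: 90 min reaction at room temperature; signal: FP; read-out: % inhibition of substrate cleavage by Csn5; benchmarks: substrate-only high control, full reaction low control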
DNMT1 block = DNMT1 (human) enzyme inhibition; P26358; AID 588458; inhibition (reported as % activation of signal), % at 10 µM; DNMT1 molecular beacon, Hinp1I cleavage, fluorescence; hit rate 0.83% among 360,000; in the data active = inhibition above about 50%
SUMO1 PPI mod = modulators of human SUMO1-mediated protein-protein interactions; SUMO1 binding to a labelled peptide, TR-FRET, 1 h; inhibition, % at 20 µM; hit rate 0.33% among 360,000; AID 602429; in the data active = inhibition above about 37%
Target sequence (P63165 whole entry, looked up): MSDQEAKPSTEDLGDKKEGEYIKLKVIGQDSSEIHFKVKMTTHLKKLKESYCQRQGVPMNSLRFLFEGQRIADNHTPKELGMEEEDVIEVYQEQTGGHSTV
Hits are given with their value; i = inactive; nt = no result given. Compounds with a hit are over-represented: about 1.9% of the library has one in this group of screens.

SMILES	Scp1 inh	LMPTP block	STEP block	CSN inh	DNMT1 block	SUMO1 PPI mod
CCOc1ccc(NC(=O)CN(C)C(=O)c2csc3c2CCCC3)cc1OCC	i	i	i	i	i	i
Cc1cc(=O)n2[nH]c(-c3ccc(F)cc3)cc2n1	i	i	i	i	i	i
Clc1ccc(-c2cnc3n2CCCCC3)cc1	i	i	i	i	i	43
CCN(C(=O)CSc1nnc(Nc2ccc(OC)cc2)s1)C1CCS(=O)(=O)C1 (stereo not drawn)	i	i	i	i	i	48.6
O=C(C1COc2ccccc2O1)N1CCCC1 (stereo not drawn)	i	i	i	i	i	i
O=C(N/N=C/c1ccccn1)c1cc(-c2cccc3ccccc23)n[nH]1	i	i	i	i	i	i
COc1ccc(NC(=O)NCCCN2CCCC2=O)cc1	i	i	i	i	i	i
O=C(CCl)Nc1cn(-c2ccccc2)nc1-c1ccccc1	i	i	i	i	i	i
O=C(NNC(=S)NC1CCCCC1)c1ccccc1Br	i	i	i	i	i	i
CCOC(=O)c1c(C)nc2sc3c(=O)n(-c4ccc(C)cc4)cnc3c2c1-c1ccc(OC)cc1	i	i	i	i	i	40
CCc1ccc(NC(=S)N2CCCCCCC2)cc1	i	i	i	i	i	i
CC1=NOC(=O)/C1=C\c1ccc(-c2ccc(Cl)cc2Cl)o1	i	i	i	i	91.3	53.3
CCCC(C)(C)C(=O)N1CCC1(C)C(=O)Nc1ccc2c(c1)OCCO2 (stereo not drawn)	nt	i	i	i	i	i
O=S(=O)(c1ccc2ccccc2c1)N1CCOCC1	i	i	i	i	i	i
Cc1ccc(C(=O)OCC(=O)NCc2ccc(Cl)cc2Cl)o1	i	i	i	i	i	i
CN(C)CCN1C(=O)c2cccc3cc([N+](=O)[O-])cc(c23)C1=O	i	i	i	i	69	i
O=C(COc1ccc(Cl)cc1Cl)Nc1ccc(-c2ccc(N3CCOCC3)nn2)cc1	i	i	i	i	i	55.5
O=C(CSc1ccc(Cl)cc1)c1ccco1	72.9	i	i	i	97.9	i
CCc1nn2c(=O)cc(COc3ccc(/C=C4\C(=N)N5N=C(C)SC5=NC4=O)cc3)nc2s1	i	i	i	i	59.1	i
O=C1NC(=O)/C(=C/c2ccc(-c3cccc([N+](=O)[O-])c3)o2)S1	i	i	i	i	i	55
O=c1c2cc(F)ccc2sn1-c1ccc(F)cc1	81	i	i	i	i	i
O=C(CCO)c1ccc(O)cc1	69.0	i	i	i	i	i
Cc1ccc(S(=O)(=O)N(CC(=O)NCC2CCCO2)Cc2cccc(C)c2)cc1 (stereo not drawn)	i	i	i	i	i	i
CCN(CC)C(=O)C1=C(C)N(CCC2=CCCCC2)C(=O)C(CC(=O)NC2CCCC2)C1 (stereo not drawn)	nt	i	i	i	i	i
NNC(=O)C(=O)Nc1ccc(O)cc1	i	i	i	i	i	i
SMILES	Scp1 inh	LMPTP block	STEP block	CSN inh	DNMT1 block	SUMO1 PPI mod
CC(C)(O)C1Cc2cc(/C=C/C(=O)O)c(O)cc2O1 (stereo not drawn)	95.1	i	i	i	i	i
Cc1cc(NC(=O)CSc2nc3ccccc3c(=O)n2Cc2ccccc2)no1	i	i	i	i	i	i
COc1cc(NC(=O)CSc2ncnc3sc4c(c23)CCCC4)c(C(=O)O)cc1OC	i	i	96.3	i	i	i
C#CCOCCOCCOCCNc1nc(N2CCN(C(=O)C(Cc3cc4ccccc4[nH]3)n3cc(C(N)C(C)CC)nn3)CC2)nc(N2CCN(C(=O)C(Cc3cc4ccccc4[nH]3)n3cc(C(N)C(C)CC)nn3)CC2)n1 (stereo not drawn)	i	i	i	43.8	i	i
CCCCCC1NC(=O)NC1CCCCCC(=O)O (stereo not drawn)	i	i	i	i	i	i
N=C1S/C(=C\c2ccc(-c3cccc(Cl)c3)o2)C(=O)N1c1nccs1	i	i	i	i	111.7	i
CN(Cc1cnn(-c2ccccc2)c1)C(=O)c1ccc(S(=O)(=O)NCc2ccco2)cc1	nt	i	i	45.0	i	i
COc1ccc(S(=O)(=O)N2CCOC23CCN(C(=O)c2ccccc2OC)CC3)cc1	i	i	i	i	i	i
CC(C)c1nnc(NC(=O)c2cccc(-n3cnnn3)c2)s1	i	i	i	i	i	i
